pIC50: −log10 of the molar value.
Legend:
[1] = test system: Radical scavenging activity; assay: Antioxidant activity assessed as DPPH free radical scavenging activity after 30 mins; type: functional
Summary of the method: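 DPPH dissolved in MeOH; 160 µL of reaction mixture containing test sample combined with 40 µL DPPH solution, kept in the dark 30 min. Absorbance read at 520 nm and percent inhibition calculated. IC50 (µM giving 50% inhibition of DPPH radical) derived from the log-dose inhibition curve. L-ascorbic acid served as positive control.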

[2] = Cytotoxicity against mouse NS1 cells; type: functional
A549 = assay: Cytotoxicity against human A549 cells after 24 hrs by SRB assay; type: functional, cell-based; settings: A549, 24 h
Summary of the method: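 SRB method: cells plated at 2 × 10^5 cells/mL, then test solutions in MeOH added and cultured a further 24 h. Cells fixed with 12% trichloroacetic acid, stained with 0.4% SRB, absorbance read at 515 nm. IC50 (concentration inhibiting proliferation 50%) calculated from the linear portion of log dose-response curves; paclitaxel positive control.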

P388 = assay: Cytotoxicity against mouse P388 cells after 72 hrs by MTT assay; type: functional, cell-based; settings: P388, 72 h
Summary of the method: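 P388 and HL-60 cells seeded at 5 × 10^4 cells/mL and pre-incubated 24 h. Test solutions in MeOH added, then 72 h exposure. MTT (5 mg/mL solution) added for 4 h, formazan dissolved in DMSO, absorbance read at 540 nm. IC50 taken from the linear part of log dose-response curves. Paclitaxel as positive control.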

Bel-7402 = assay: Cytotoxicity against human Bel7402 cells after 24 hrs by SRB assay; type: functional, cell-based; settings: Bel-7402, 24 h
HL-60 = assay: Cytotoxicity against human HL60 cells after 72 hrs by MTT assay; type: functional, cell-based; settings: HL-60, 72 h

Row | SMILES | pIC50 [1] | further results
1 | CC1=C2C(=CO[C@H](C)[C@H]2C)C(O)=C(C(=O)O)C1=O [CITRININ] | 3.80 | –
2 | Cc1c2c(c3oc4cc(=O)c(C)c5c-4c(c3c1O)O[C@H](C)[C@H]5C)O[C@H](C)[C@H]2C [DICITRININ A] | 4.97 | LD99 [2]: 6.3 µg/mL
3 | Cc1c(O)c(C(=O)O)c(O)c2c1[C@H](C)[C@@H](C)OC2 [DIHYDROCITRININ] | 3.91 | –
4 | Cc1c(O)c(C(=O)O)c(O)c2c1[C@H](C)[C@@H](C)OC2=O [DIHYDROCITRINONE] | < 3.00 | –
5 | Cc1cc(O)cc(O)c1 [ORCINOL] | 6.10 | –
6 | CC(=O)O[C@H]1C(=O)[C@@]2(C)[C@H]([C@H](OC(=O)c3ccccc3)[C@]3(O)C[C@H](OC(=O)[C@H](O)[C@@H](NC(=O)c4ccccc4)c4ccccc4)C(C)=C1C3(C)C)[C@]1(OC(C)=O)CO[C@@H]1C[C@@H]2O [PACLITAXEL] | – | pIC50 (A549): 6.03
7 | Cc1c(O)c2c(c3c1[C@H](C)[C@@H](C)O3)Oc1cc(O)c(C)c3c1[C@H]2O[C@H](C)[C@H]3C [PENICITRINOL A] | 4.57 | –
8 | CO[C@@]12O[C@H](C)[C@@H](C)C1=C(C)C(=O)C1=C2Oc2cc(O)c(C)c3c2[C@H]1O[C@H](C)[C@H]3C [PENICITRINOL B] | 3.54 | pIC50 (A549): < 4.30; pIC50 (P388): < 4.30; pIC50 (Bel-7402): < 4.30; pIC50 (HL-60): < 4.30
9 | Cc1c([C@H](C)[C@@H](C)O)cc(O)c(C(=O)O)c1O [PHENOL A ACID] | 3.10 | –
10 | Cc1c(O)c(C)c2c(c1O)C(=O)OC(C)(O)C2 (centres undefined) [SCLEROTININ B] | < 3.00 | –

The next lines start with results.

Row | pIC50 [1] | SMILES | further results
11 | 5.42 | Cc1cc(O)c(C)c(O)c1C | –
12 | 4.64 | O=C1O[C@H]([C@@H](O)CO)C(O)=C1O [ASCORBIC ACID] | –
13 | 4.23 | CC1=C([C@H](C)[C@@H](C)OC=O)C(=O)C2=C(C1=O)[C@@H]1O[C@H](C)[C@@H](C)c3c(C)c(O)cc(c31)O2 [CITRININ H1] | –
14 | 4.26 | Cc1c([C@H](C)[C@H](C)O)c(O)c2oc3cc(=O)c(C)c4c-3c(c2c1O)O[C@H](C)[C@H]4C [PENNICITRINONE C] | pIC50 (A549): < 4.30; pIC50 (P388): < 4.30; pIC50 (Bel-7402): < 4.30; pIC50 (HL-60): < 4.30
15 | 4.65 | Cc1c(O)cc(O)cc1[C@H](C)[C@@H](C)O [PHENOL A] | –

Source: ChEMBL document CHEMBL1149835, “Citrinin dimers from the halotolerant fungus Penicillium citrinum B-57” (J Nat Prod, 2008)
